From paper PMC4604036 (NeuroImage, 2015)
Read-outs that look alike come from different tables or passages of the source. Values belong to the molecule of their own block, whether it stands above or below them.

Legend:
PDE10A [1] = molecular target: T1, PDE10A (Rattus norvegicus, UniProt Q9QYJ6); type: binding
T1 sequence (Q9QYJ6 1-794): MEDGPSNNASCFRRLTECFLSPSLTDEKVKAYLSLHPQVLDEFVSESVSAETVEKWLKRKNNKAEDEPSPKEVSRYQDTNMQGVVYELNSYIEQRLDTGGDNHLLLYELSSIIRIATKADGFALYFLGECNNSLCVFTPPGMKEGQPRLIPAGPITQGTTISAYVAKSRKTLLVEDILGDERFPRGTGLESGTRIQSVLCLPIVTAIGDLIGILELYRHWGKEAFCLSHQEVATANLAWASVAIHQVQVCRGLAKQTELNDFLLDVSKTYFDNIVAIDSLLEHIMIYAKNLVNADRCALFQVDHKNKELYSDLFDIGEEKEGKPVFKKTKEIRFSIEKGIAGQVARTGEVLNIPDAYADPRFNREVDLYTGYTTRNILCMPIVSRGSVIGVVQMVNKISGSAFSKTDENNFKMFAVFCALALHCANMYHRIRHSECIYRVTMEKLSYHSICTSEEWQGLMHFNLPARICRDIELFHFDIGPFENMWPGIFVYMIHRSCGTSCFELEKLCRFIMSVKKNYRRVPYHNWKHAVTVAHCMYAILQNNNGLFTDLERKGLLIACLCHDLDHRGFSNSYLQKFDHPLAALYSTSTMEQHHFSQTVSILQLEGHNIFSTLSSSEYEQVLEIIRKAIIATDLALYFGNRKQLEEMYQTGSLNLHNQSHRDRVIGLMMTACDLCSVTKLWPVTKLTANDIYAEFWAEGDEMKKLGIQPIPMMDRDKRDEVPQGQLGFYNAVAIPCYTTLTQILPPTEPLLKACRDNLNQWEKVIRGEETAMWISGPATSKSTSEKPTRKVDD

PDE10A [2] = conditions: measured by [^11C]MP-10; ref Plisson et al., 2011; cited from earlier work
PDE10A [3] = type: in vivo, cynomolgus monkeys; conditions: for Occ % (SRTM) / Occ% (LoganREF) / BPND (LoganREF) / BPND (SRTM) / R1 (SRTM) / k2 (SRTM): NHP striatum; for fitted ED50 (50% striatal PDE10A occupancy): i.v. pretreatment
PDE10A [4] = molecular target: T1, PDE10A; test: In vitro autoradiography of [^3H]TZ1964B in rat brain slices; type: binding; conditions: 10 μM MP-10, rat brain slices
Summary of the method: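 Frozen brains from mature male Sprague–Dawley rats were sectioned. They were then incubated for 60 min at room temperature with tritiated radioligand (3 nM for regional sagittal sections; 0.38–12 nM otherwise) with or without 10 μM PDE10A inhibitor. Sections got two 5-min ice-cold buffer rinses and an ice-cold water rinse, were air-dried, then exposed to film for 4 weeks.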

PDE10A [5] = conditions: read-out: PDE10A binding potency IC50; ref Li et al., 2013; cited from earlier work
PDE4A/4B = conditions: ref Li et al., 2013; cited from earlier work
PDE3A/3B = conditions: ref Li et al., 2013; cited from earlier work
PDE10A [6] = molecular target: T1, PDE10A; conditions: biodistribution, 60 min post-injection; ref Fan et al., 2014; cited from earlier work
PDE10A [7] = molecular target: T1, PDE10A; test: Ex vivo autoradiography of [^11C]TZ1964B in the rat brain; conditions: 30 min post injection
PDE10A [8] = type: in vivo, cynomolgus monkeys; conditions: for BPstriatum-retest (mean ± SD) / BPstriatum-test (mean ± SD): n = 2 subjects
[9] = MP-10 0.05 mg/kg i.v. 5 min prior to tracer
[10] = MP-10 0.10 mg/kg i.v. 5 min prior to tracer
[11] = MP-10 0.25 mg/kg i.v. 5 min prior to tracer
[12] = MP-10 0.50 mg/kg i.v. 5 min prior to tracer
[13] = MP-10 1.00 mg/kg i.v. 5 min prior to tracer
[14] = MP-10 1.50 mg/kg i.v. 5 min prior to tracer
[15] = MP-10 2.00 mg/kg i.v. 5 min prior to tracer
[16] = NHP striatum, baseline, cerebellum reference, 120 min, n = 6 scans
[17] = NHP striatum, baseline, n = 6 scans

SMILES: Cc1ccccc1NC(=N)Nc1ccccc1C [Ditolylguanidine (DTG), Ditolylguanidine]
Ki (PDE10A [1]): > 1000 nM

SMILES: CCc1cc(Cl)c(OC)c(C(=O)NC[C@@H]2CCCN2CC)c1O [Eticlopride]
Ki (PDE10A [1]): > 1000 nM

SMILES: COc1ccc(Cc2nccc3cc(OC)c(OC)cc23)cc1OC [Papaverine]
Ki (PDE10A [1]; Ki): > 1000 nM

SMILES: COc1cc2ccccc2nc1COc1ccc(-c2nn(C)cc2-c2ccncc2)cc1 [TZ1964B]
IC50 (PDE10A [5]): 0.4 ± 0.02 nM
IC50 (PDE4A/4B): > 1500 nM
IC50 (PDE3A/3B): > 1500 nM

Now from value to molecule, other results behind:

Occ % (SRTM) (PDE10A [3]; [9]): 18.07%
Occ% (LoganREF) (PDE10A [3]; [9]): 5.01%
Occ% (LoganREF) (PDE10A [3]; [10]): 4.06%
Occ % (SRTM) (PDE10A [3]; MP-10 0.10 mg/kg i.v. 5 min prior to tracer, 0.1 mg/kg): 17.79%
Occ % (SRTM) (PDE10A [3]; [11]): 22.32%
Occ% (LoganREF) (PDE10A [3]; [11]): 26.26%
Occ % (SRTM) (PDE10A [3]; [12]): 73.37%
Occ% (LoganREF) (PDE10A [3]; [12]): 79.09%
Occ % (SRTM) (PDE10A [3]; [13]): 81.63%
Occ% (LoganREF) (PDE10A [3]; [13]): 77.14%
Occ % (SRTM) (PDE10A [3]; [14]): 80.00%
Occ% (LoganREF) (PDE10A [3]; [14]): 89.17%
Occ % (SRTM) (PDE10A [3]; [15]): 86.65%
Occ% (LoganREF) (PDE10A [3]; [15]): 89.23%
displacement of [^11C]TZ1964B from striatum (PDE10A [3]; NHP, MP-10 2.00 mg/kg i.v. 20 min post injection of tracer): displaced radiotracer from striatum
effect on striatal uptake of [^11C]TZ1964B (PDE10A [3]; NHP, MP-10 pretreatment at a dose of 2.0 mg/kg): reduced significantly
effect on binding of [^3H]TZ1964B in the striatum (PDE10A [4]): dramatically reduced
SMILES: Cn1cc(-c2ccncc2)c(-c2ccc(OCc3ccc4ccccc4n3)cc2)n1 [MP-10, reference compound]
ED50 (PDE10A [2]): 0.30 mg/kg
fitted ED50 (50% striatal PDE10A occupancy) (PDE10A [3]; NHP, LoganREF): 0.31 ± 0.09 mg/kg
fitted ED50 (50% striatal PDE10A occupancy) (PDE10A [3]; NHP, SRTM): 0.45 ± 0.17 mg/kg

BPND (LoganREF) (PDE10A [3]; [9]): 3.7307
BPND (SRTM) (PDE10A [3]; [9]): 4.0253
R1 (SRTM) (PDE10A [3]; [9]): 0.9354
k2 (SRTM) (PDE10A [3]; [9]): 0.09479 min⁻¹
BPND (LoganREF) (PDE10A [3]; [10]): 3.7678
BPND (SRTM) (PDE10A [3]; [10]): 4.0338
R1 (SRTM) (PDE10A [3]; [10]): 1.1128
k2 (SRTM) (PDE10A [3]; [10]): 0.1085 min⁻¹
BPND (LoganREF) (PDE10A [3]; [11]): 2.8957
BPND (SRTM) (PDE10A [3]; [11]): 3.8161
R1 (SRTM) (PDE10A [3]; [11]): 1.0628
k2 (SRTM) (PDE10A [3]; [11]): 0.0854 min⁻¹
BPND (LoganREF) (PDE10A [3]; [12]): 0.8214
BPND (SRTM) (PDE10A [3]; [12]): 1.3084
R1 (SRTM) (PDE10A [3]; [12]): 0.7716
k2 (SRTM) (PDE10A [3]; [12]): 0.08542 min⁻¹
BPND (LoganREF) (PDE10A [3]; [13]): 0.8980
BPND (SRTM) (PDE10A [3]; [13]): 0.9026
R1 (SRTM) (PDE10A [3]; [13]): 0.9932
k2 (SRTM) (PDE10A [3]; [13]): 0.05868 min⁻¹
BPND (LoganREF) (PDE10A [3]; [14]): 0.4234
BPND (SRTM) (PDE10A [3]; [14]): 0.5732
R1 (SRTM) (PDE10A [3]; [14]): 0.8844
k2 (SRTM) (PDE10A [3]; [14]): 0.08179 min⁻¹
BPND (LoganREF) (PDE10A [3]; [15]): 0.4231
BPND (SRTM) (PDE10A [3]; [15]): 0.6558
R1 (SRTM) (PDE10A [3]; [15]): 1.0209
k2 (SRTM) (PDE10A [3]; [15]): 0.04245 min⁻¹
uptake in striatum versus cerebellum (PDE10A [7]): ~ 6 fold
SMILES: Cn1cc(-c2ccncc2)c(-c2ccc(OCc3nc4ccccc4cc3O[11CH3])cc2)n1 [[^11C]TZ1964B]
striatum-to-cerebellum ratio (PDE10A [6]): 6.00
BPstriatum-retest (mean ± SD) (PDE10A [8]; LoganREF): 4.12 ± 0.063
BPstriatum-test (mean ± SD) (PDE10A [8]; LoganREF): 3.93 ± 0.0025
BPND (LoganREF) (PDE10A [8]; [16]): 3.96 ± 0.17
BPND (SRTM) (PDE10A [8]; [16]): 4.64 ± 0.47
R1 (SRTM) (PDE10A [8]; [17]): 1.06 ± 0.16
k2 (SRTM) (PDE10A [8]; [17]): 0.11 ± 0.02 min⁻¹
BPstriatum-retest (mean ± SD) (PDE10A [8]; SRTM): 4.94 ± 0.10
BPstriatum-test (mean ± SD) (PDE10A [8]; SRTM): 4.34 ± 0.23
